From publication PMC12077508 (Science Advances, 2025)

Assays:
OR5K1 = target: T1, OR5K1 (Homo sapiens, UniProt Q8NHB7); experiment: cAMPr fluorescence imaging in transfected HEK293T cells; format: cell-based
T1 sequence (Q8NHB7 1-308): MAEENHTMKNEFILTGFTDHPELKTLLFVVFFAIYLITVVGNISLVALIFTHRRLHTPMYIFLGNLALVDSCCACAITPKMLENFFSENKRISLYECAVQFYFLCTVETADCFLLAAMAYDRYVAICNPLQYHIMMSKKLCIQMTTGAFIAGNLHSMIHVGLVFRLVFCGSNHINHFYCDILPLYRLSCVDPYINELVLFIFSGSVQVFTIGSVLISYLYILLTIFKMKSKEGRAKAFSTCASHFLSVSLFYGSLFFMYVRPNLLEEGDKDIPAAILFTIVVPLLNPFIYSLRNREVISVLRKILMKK
Method in brief: (§1)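 HEK293T cells stably expressing the cpGFP-based cAMP sensor cAMPr, on collagen-coated glass dishes, transfected with Rho-tagged receptor (N-terminal 20 residues of bovine rhodopsin) plus RTP1S. Each odorant concentration was tested in a separate experiment, with or without fibronectin, and curves were fitted for EC50 and Hill coefficient.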

OR8D1 = target: T2, OR8D1 (Homo sapiens, UniProt Q8WZ84); experiment: cAMPr fluorescence imaging in transfected HEK293T cells; format: cell-based
T2 sequence (Q8WZ84 1-308): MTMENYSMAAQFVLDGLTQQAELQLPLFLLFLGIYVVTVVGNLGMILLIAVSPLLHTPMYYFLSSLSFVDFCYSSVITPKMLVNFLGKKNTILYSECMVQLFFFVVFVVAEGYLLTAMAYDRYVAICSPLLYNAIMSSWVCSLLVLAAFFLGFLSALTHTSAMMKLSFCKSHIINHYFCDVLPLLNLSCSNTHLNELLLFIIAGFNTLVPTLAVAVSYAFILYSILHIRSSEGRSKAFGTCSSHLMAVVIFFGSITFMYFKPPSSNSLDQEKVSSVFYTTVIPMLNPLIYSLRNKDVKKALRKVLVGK

Olfr73 (mOR-EG) = target: T3, Olfr73 (mOR-EG) (Mus musculus, UniProt Q920P2); experiment: as above; format: cell-based
T3 sequence (Q920P2 1-313): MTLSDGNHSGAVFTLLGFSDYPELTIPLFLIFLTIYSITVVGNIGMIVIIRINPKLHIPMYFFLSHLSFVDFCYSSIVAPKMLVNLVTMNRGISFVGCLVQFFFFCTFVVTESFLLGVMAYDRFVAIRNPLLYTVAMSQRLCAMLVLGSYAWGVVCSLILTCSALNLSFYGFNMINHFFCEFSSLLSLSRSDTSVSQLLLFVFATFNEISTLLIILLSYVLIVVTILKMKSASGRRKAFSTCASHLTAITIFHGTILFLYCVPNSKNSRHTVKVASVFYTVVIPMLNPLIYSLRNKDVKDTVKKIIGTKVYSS

OR51E1 = target: T4, OR51E1 (Homo sapiens, UniProt Q8TCB6); experiment: cAMPr fluorescence imaging in transfected HEK293T cells; format: cell-based
T4 sequence (Q8TCB6 1-318): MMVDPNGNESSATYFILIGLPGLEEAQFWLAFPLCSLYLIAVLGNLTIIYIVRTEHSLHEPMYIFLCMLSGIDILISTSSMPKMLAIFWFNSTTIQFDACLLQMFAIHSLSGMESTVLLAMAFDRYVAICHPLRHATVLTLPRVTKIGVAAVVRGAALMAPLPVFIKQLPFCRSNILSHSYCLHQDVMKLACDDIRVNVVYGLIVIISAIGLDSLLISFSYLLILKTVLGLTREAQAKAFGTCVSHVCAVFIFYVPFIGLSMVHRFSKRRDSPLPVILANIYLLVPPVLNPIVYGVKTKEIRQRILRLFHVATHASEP
Method in brief: as §1

OR5P3 = target: T5, OR5P3 (Homo sapiens, UniProt Q8WZ94); experiment: as above; format: cell-based
T5 sequence (Q8WZ94 1-311): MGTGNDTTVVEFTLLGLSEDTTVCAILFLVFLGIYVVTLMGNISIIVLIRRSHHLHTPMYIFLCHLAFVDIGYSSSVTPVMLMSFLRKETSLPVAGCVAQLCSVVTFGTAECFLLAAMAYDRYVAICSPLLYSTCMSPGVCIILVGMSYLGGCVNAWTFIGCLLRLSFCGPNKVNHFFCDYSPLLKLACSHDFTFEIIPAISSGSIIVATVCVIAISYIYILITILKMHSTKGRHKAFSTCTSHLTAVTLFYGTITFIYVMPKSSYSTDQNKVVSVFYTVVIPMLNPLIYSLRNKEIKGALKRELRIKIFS
Method in brief: as §1

OR5AN1 = target: T6, OR5AN1 (Homo sapiens, UniProt Q8NGI8); experiment: cAMPr fluorescence imaging in transfected HEK293T cells; format: cell-based
T6 sequence (Q8NGI8 1-311): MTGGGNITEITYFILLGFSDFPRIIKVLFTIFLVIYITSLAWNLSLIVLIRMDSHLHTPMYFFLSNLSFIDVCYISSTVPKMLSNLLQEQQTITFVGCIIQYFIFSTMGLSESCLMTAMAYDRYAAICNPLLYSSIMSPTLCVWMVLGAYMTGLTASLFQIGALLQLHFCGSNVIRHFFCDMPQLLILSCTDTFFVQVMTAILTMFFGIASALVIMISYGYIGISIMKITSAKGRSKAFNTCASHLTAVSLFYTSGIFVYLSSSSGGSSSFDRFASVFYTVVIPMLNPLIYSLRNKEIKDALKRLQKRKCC

OR2W1 = target: T7, OR2W1 (Homo sapiens, UniProt Q9Y3N9); experiment: as above; format: cell-based
T7 sequence (Q9Y3N9 1-320): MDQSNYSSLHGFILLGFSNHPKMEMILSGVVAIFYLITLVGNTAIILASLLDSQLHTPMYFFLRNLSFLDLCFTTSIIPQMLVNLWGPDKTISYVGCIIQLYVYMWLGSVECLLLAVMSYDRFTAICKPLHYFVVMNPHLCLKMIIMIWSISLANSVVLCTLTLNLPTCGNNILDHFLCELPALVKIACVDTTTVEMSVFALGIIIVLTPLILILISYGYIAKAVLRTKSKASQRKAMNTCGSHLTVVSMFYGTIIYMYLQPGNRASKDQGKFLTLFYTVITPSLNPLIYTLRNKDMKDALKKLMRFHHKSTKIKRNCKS

OR1D2; OR1D1 (Table 2) = OR1D2; OR1D1 (Table 2) (Homo sapiens, UniProt P34982); experiment: cell-based
Chain of OR1D2; OR1D1 (Table 2) (P34982 whole entry): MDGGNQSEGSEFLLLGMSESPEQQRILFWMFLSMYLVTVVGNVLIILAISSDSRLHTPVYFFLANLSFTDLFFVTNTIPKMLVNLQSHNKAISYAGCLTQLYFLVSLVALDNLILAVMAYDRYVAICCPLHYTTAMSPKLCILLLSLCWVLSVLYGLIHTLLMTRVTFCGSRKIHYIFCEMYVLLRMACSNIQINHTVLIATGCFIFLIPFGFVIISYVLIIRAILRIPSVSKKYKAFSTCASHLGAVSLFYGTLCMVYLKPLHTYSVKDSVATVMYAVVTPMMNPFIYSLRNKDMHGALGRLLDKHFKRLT

OR2J2 = target: T8, OR2J2 (Homo sapiens, UniProt O76002); experiment: cAMPr fluorescence imaging in transfected HEK293T cells; format: cell-based
T8 sequence (O76002 1-312): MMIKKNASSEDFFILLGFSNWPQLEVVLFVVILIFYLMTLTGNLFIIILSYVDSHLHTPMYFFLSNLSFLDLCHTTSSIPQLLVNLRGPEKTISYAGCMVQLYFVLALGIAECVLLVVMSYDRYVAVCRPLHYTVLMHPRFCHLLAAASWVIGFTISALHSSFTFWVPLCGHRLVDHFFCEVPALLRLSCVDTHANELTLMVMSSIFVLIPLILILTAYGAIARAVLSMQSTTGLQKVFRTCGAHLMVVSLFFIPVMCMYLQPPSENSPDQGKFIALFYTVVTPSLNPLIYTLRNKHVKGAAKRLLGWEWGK
Method in brief: as §1

Cc1nccnc1C [2,3-dimethyl pyrazine]
EC50 (OR5K1): 12 mM

CC1=C(O)C(=O)CC1 [cyclotene]
EC50 (OR8D1): 1100 µM

C=CCc1ccc(O)c(OC)c1 [eugenol]
EC50 (Olfr73 (mOR-EG)): 154 µM

CC(C)CC(=O)O [isovaleric acid]
EC50 (OR51E1): 840 µM

COC(=O)c1ccccc1N [methyl anthranilate]
EC50 (OR5P3): 2.2 mM

CC1CCCCCCCCCCCCC(=O)C1 (centres unmarked) [muscone]
EC50 (OR5AN1): 290 µM

CCCCCOC(C)=O [pentyl acetate]
EC50 (OR2W1): 44 µM

CC1=C(O)C(=O)OC1C (centres unmarked) [sotolon]
EC50 (OR8D1): 7.7 µM

OCCc1ccccc1 [β-phenylethyl alcohol]
EC50 (OR2W1): 1500 µM

CCCCCCCC1CCC(=O)O1 (centres unmarked) [γ-undecalactone]
EC50 (OR1D2; OR1D1 (Table 2)): 150 µM
EC50 (OR2J2): 250 µM
